{"data": "Assay results gathered from unrelated publications", "cell line": "NCI-H1299", "observed": "cell growth or viability", "note": "Protocols differ between the studies behind these lines."}
{"SMILES": "OCc1cn(Cc2ccc(Cl)cc2)c2ccccc12", "technique": "SRB", "time": "72 h", "IC50 [µM]": "≥ 13"}
{"SMILES": "C/C(=N\\O)c1ccc(-c2ccc(O)c(Cl)c2)c(Cl)c1O", "technique": "MTT", "time": "48 h", "IC50 [µM]": 45.8}
{"SMILES": "COc1cc(Nc2nccc(-c3cnn4nc(OC)ccc34)n2)cc(C(F)(F)F)c1", "technique": "ATP luminescence", "IC50 [µM]": 0.26}
{"SMILES": "OCc1cn(Cc2cccc(Cl)c2)c2ccccc12", "technique": "SRB", "time": "72 h", "IC50 [µM]": "≥ 13"}
{"SMILES": "COc1ccccc1/C=C/CNCC(O)COc1cccc2ncccc12 (centres unmarked)", "technique": "CCK-8", "time": "72 h", "IC50 [µM]": 36.6}
{"SMILES": "CC(C)C[C@H](NC(=O)[C@H](Cc1ccccc1)NC(=O)c1cnccn1)B(O)O", "technique": "ATP luminescence", "IC50 [µM]": 0.0099}
{"SMILES": "COc1ccccc1/C=C/CNCC(O)COc1ccc2ncccc2c1 (centres unmarked)", "technique": "CCK-8", "time": "72 h", "IC50 [µM]": "> 100"}
{"SMILES": "COc1cc2c(Nc3ccc(NC(=O)c4ccccc4)cc3)ncnc2cc1OCCCN1CCOCC1", "technique": "MTS", "time": "48 h", "IC50 [µM]": 1.1}
{"SMILES": "COc1ccccc1/C=C/CNCC(O)COc1cccc2c1[nH]c1ccccc12 (centres unmarked)", "technique": "CCK-8", "time": "72 h", "IC50 [µM]": 16.3}
{"SMILES": "C/C(=N\\O)c1ccc(-c2ccc(O)c(C)c2)c(Cl)c1O", "technique": "MTT", "time": "48 h", "IC50 [µM]": 30.3}
{"SMILES": "O=c1[nH]cc(S(=O)(=O)Nc2cccc(-c3nnc(-c4cccc(Cl)c4)o3)c2)c(=O)[nH]1", "technique": "MTT", "time": "24 h", "IC50 [µM]": 27.6}
